“And” between values parts separate entries of the source, which are not always exact repeats. Identical values can stand only once. Out of some 2,500 compounds screened, about 1,500 (60%) were called active. So high a share suggests a set chosen from earlier hits. A selection follows. Unmarked numbers belong to inactive results.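 How the source made its calls: active means inhibition of at least 30% at 20 µM; inactive means the rest.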 Non-standard residues stand in square brackets, D forms with d. Residues, ends and D or L forms follow the SMILES beside them. ξ: configuration not given here. ξM = CSCCC(N)C(=O)O

Chain of Carboxy-terminal domain RNA polymerase II polypeptide A small phosphatase 1 (Homo sapiens) (Q9GZU7 76-261 limits assumed): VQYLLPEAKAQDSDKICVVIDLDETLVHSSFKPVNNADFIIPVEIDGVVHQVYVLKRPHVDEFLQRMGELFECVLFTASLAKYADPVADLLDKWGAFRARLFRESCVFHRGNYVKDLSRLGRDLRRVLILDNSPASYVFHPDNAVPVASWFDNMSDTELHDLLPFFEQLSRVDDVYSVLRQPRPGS

The assay has as its target Carboxy-terminal domain RNA polymerase II polypeptide A small phosphatase 1 (Homo sapiens) (UniProt Q9GZU7). As to the kind of experiment: Scp-1 phosphatase inhibitors, retest, confirmation, biochemical, colorimetric, single concentration (AID 540281).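 Further: plate controls were DMSO with enzyme for no effect and buffer wells lacking enzyme for full effect.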 Particulars: recombinant SCP-1 catalytic domain, phosphate release, malachite green absorbance; at 20 µM; stronger effect = higher value. Put shortly: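 Assay system: SCP-1 enzyme, residues 76-261 / Medium: Tris acetate buffer pH 5.5 with 10 mM MgCl2 and Tween-20 / Also added: Phospho-17-mer peptide substrate / Compound: one dose, 20 µM final, 1.0% DMSO / Timing: 45 min phosphatase reaction at RT / Technique: Phosphate-release colorimetry, 630 nm absorbance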
Broadly, the inhibition is the drop in the measured response relative to a control, in per cent. For `CC(=O)Nc1ccccc1Sc1ccc2c3c(cccc13)C(=O)N(c1ccc(C)cc1)C2=O`, the inhibition was 0.82%. In the case of `O=C1NN(c2ccccc2)C(=O)/C1=C/c1ccc(-c2cccc(C(=O)O)c2)o1` it was 72.6% (active). In the case of `N#Cc1ccccc1CN1C(=O)S/C(=C/c2cccn2-c2cccc(C(=O)O)c2)C1=O`, the inhibition was 67% (active). In the case of `Cc1ccccc1NC(=O)CN1C(=O)N/C(=C\c2cccn2-c2cccc(C(=O)O)c2)C1=O` it was 82.2% (active); in that of `COc1ccc(OC)c(NC(=O)CSc2nc(-c3ccccc3)cc(=O)[nH]2)c1`, -9.58%. In the case of `COC(=O)CNC(=O)C(CCSC)NC(C)=O` (stereo unspecified) (Ac-[ξM]-Gly-OMe) it was -12.9%. `COc1cc(Cl)cc(C2NC(=O)NC(C)=C2C(=O)NCc2ccccc2)c1O` (stereo unspecified): the inhibition is -19.7% and -13.7%.

Take `Cc1nn(-c2cc(Cl)ccc2N)c(=O)c2ccccc12`: the inhibition is 32.6% (active). In the case of `COc1cccc(CNS(=O)(=O)c2csc(C(N)=O)c2)c1` it was -12.2%; in that of `O=c1c2cc(-c3ccccc3)sc2nc2n1N=C(c1cccs1)CS2`, 38.4% (active). In the case of `Cc1ccn2c(=O)nc(SCC(=O)NCc3ccc4c(c3)OCO4)nc2c1` it was 57.6% (active). In the case of `COc1ccc(Cl)cc1NC(=O)CCS(=O)(=O)c1ccc(Br)cc1` it was 62.9% (active); in that of `CCOC(=O)C1=C(C)c2ccccc2OC1(C)C(=O)OCC` (stereo unspecified), 39.1% (active); in that of `CC1=NN(C(=O)CCc2ccccc2O)C(O)(C(F)(F)F)C1` (stereo unspecified), -13.9%. As to `CCCCCN1CC(O)=C(c2nc(-c3ccc(Cl)cc3)cs2)C1=N`, the inhibition is 71.5% (active). In the case of `COc1cc(/C=C/C2=CC(C)(C)NC(=S)N2)cc(OC)c1OC` it was -11.8%; in that of `O=C(COC(=O)c1ccc(F)cc1F)Nc1ncccn1`, 52.5% (active); in that of `O=C(NNC(=O)c1ccc2ccccc2c1)c1ccc(Cl)cc1`, 57.2% (active). In the case of `O=C1CCC(CCC(=O)N2CCCC(C(=O)c3ccc(Cl)cc3)C2)=NN1` (stereo unspecified) it was -8.97%; in that of `O=S(=O)(Nc1ccccc1Cl)c1cccc2nsnc12`, 48.1% (active); in that of `CCOC(=O)C1CCCN(C(=O)CN(c2ccc(OC)cc2)S(=O)(=O)c2c(C)noc2C)C1` (stereo unspecified), -13.6%.

`O=C(COC(=O)CCC(=O)c1cccs1)NCc1ccco1`: the inhibition was 75.5% (active). In the case of `O=C(CN1CCN(S(=O)(=O)/C=C/c2ccccc2)CC1)NC(=O)NCc1ccco1` it was 10.9%; in that of `Cc1cc(C(=O)OCC(=O)NCc2ccco2)c(C)n1-c1ccccc1`, 67.3% (active).

On to `CCCc1nc(-c2cc3cc(C)ccc3[nH]c2=O)no1`, for which the inhibition is 84.7% (active). In the case of `Cc1ccc(CCCOC(=O)C[N+]2(C)CCCC2)cc1` it was 78.5% (active). In the case of `CCOc1ccccc1/C=c1\sc2nc(-c3ccco3)nn2c1=O` it was 61% (active); in that of `CO/N=C(\C(=O)N[C@@H]1C(=O)N2C(C(=O)O)=C(COC(C)=O)CS[C@H]12)c1csc(N)n1` (stereo in doubt), 43.7% (active). In the case of `O=c1[nH]n(-c2ccc([N+](=O)[O-])cc2)c(=O)c2ccccc12` it was 46.7% (active); in that of `COC(=O)C[n+]1cccc2ccccc21`, 21%. Turning to `Cc1c(CCC(=O)O)c(=O)oc2c(C)c(OCc3ccccc3Cl)ccc12`, the inhibition was 58.5% (active). In the case of `COC(=O)c1ccccc1NC(=O)C1(S(=O)(=O)c2ccc(Cl)cc2)CC1` it was -25%. In the case of `O=C(CCNC(=O)c1ccccc1)NN=Cc1ccc(Br)o1` it was 45% (active); in that of `C[N+](C)(C)CCNC(=O)c1cc[n+](Cc2ccccc2)c(/C=N/O)c1`, 83.3% (active); in that of `Cc1ccc(C2(C)NC(=O)N(CC(=O)Nc3ccccc3C(=O)N3CCCCC3)C2=O)cc1` (stereo unspecified), -13.7%. In the case of `N#CC1=C(SCc2ccccc2)NC(=O)C(C#N)C12CCCC2` (stereo unspecified) it was 9.2%. `O=C(c1ccc2c(c1)OCO2)N1CCNc2ccccc2C1`: the inhibition was -27.2%. In the case of `O=C(Cn1cc(/C=N/NC(=O)c2cccc(C(F)(F)F)c2)c2ccccc21)Nc1ccc(F)cc1` it was 39.4% (active); in that of `C[C@H](CO)N1C[C@H](C)[C@@H](CN(C)C(=O)NC2CCCCC2)Oc2ccc(NC(=O)c3ccncc3)cc2C1=O`, 6.94%; in that of `Cc1ccc(C(=O)NNC(=O)c2cc3cc4ccccc4nc3s2)cc1`, 61% (active). On to `NC(=O)NC(=O)CSc1nc2cc([N+](=O)[O-])ccc2n1-c1cccc(C(F)(F)F)c1`, for which the inhibition was -1.8%. Regarding `COc1ccc(/C=C/C(=O)OCC(=O)NC2CCCCCC2)cc1OC`, the inhibition is 45.2% (active). Consider `O=C(COc1ccc(-n2cnnn2)cc1)Nc1ccccc1Cl`, for which the inhibition was 56.8% (active). In the case of `CC(NC(=O)CC1SC(N)=NC1=O)c1ccccc1` (stereo unspecified) it was -28.8%; in that of `Cc1ccc(NC(=O)COc2ccc(/C=N\NC(=O)c3cccnc3)cc2)cc1C`, 81% (active); in that of `Cc1ccc(N=Cc2c(O)n(-c3nccs3)c(=O)c3ccccc23)c(C)c1`, -12.9%. In the case of `Cc1ccc(NC(=O)COC(=O)C2C3CC4OC(=O)C2C4C3)cc1Cl` (stereo unspecified) it was -2.24%; in that of `C=CC1C(OC2OC(CO)C(O)C(O)C2O)OC=C(C(=O)OC)C1CC1CC(=O)CC(CC(=O)CCc2ccc(O)cc2)O1` (stereo unspecified), -13.1%. In the case of `Cc1ccc(CN2CCN(c3ccccc3Cl)CC2)o1`, the inhibition was -20%. In the case of `Cc1ccc(S(=O)(=O)Nc2ccc3c(c2)C(=O)N([C@H](C)CO)C[C@@H](C)[C@@H](CN(C)C(=O)Nc2cccc4ccccc24)O3)cc1` it was 5.11%; in that of `O=C(c1ccc(CS(=O)(=O)c2ccccc2)o1)N1CCN(c2ccccc2)CC1`, 59.1% (active). In the case of `COc1cccc(CC(=O)OCC(=O)NCc2ccc3c(c2)OCO3)c1` it was -5.6%; in that of `Cc1ccc(CCNC(=O)c2ccc3nc4ccccc4c(=O)n3c2)cc1`, 41.5% (active); in that of `CCC(=O)Nc1ccccc1N1CCN(S(C)(=O)=O)CC1`, -7.14%. As for `CCCCSc1nnc(-c2ccc(C)cc2)o1`, the inhibition was -16.3%. In the case of `O=C(CNC(=O)C(c1ccccc1)c1ccccc1)N/N=C\c1ccc2c(c1)OCO2` it was -8.05%; in that of `Cc1ccc(S(=O)(=O)Nc2nc(C)cc(-n3nc(C)cc3C)n2)cc1`, -2.85%; in that of `Cc1c(Cl)cnc(NC(=O)COC(=O)c2ccc(S(=O)(=O)NCc3ccco3)cc2)c1Cl`, 67% (active). In the case of `COc1ccc2[nH]c3c(C)c4cc[n+](C)cc4c(C)c3c2c1` it was -2.43%; in that of `Cc1ccc(SCC(=O)NC(=O)NCc2ccco2)c(C)c1`, 73.6% (active); in that of `N#Cc1ccc(C(=O)Nc2cccc3cccnc23)c(F)c1`, 3.88%. In the case of `C=C1c2cccc(OC)c2O[C@H](C(=O)OCC)[C@@H]1CCCCCC` it was 88% (active); in that of `O=C(COC(=O)c1ccccc1O)NCc1ccco1`, 59.3% (active). As for `COc1ccc(Cc2nnc(NC(=O)Cc3cccs3)s2)cc1`, the inhibition is 77.3% (active). In the case of `COC(=O)c1ccc(-c2c(-c3ccccc3)ncc3cc(OC)c(OC)cc23)cc1` it was -1.8%; in that of `COCCCn1c(Cc2csc(Nc3cccc(Cl)c3)n2)nnc1SCC(=O)OC1CCCCC1`, 59.1% (active).

Turning to `Cc1oc2c(C)c3oc(=O)c(CC(=O)N[C@@H](CC(C)C)C(=O)N[C@@H](Cc4ccccc4)C(=O)O)c(C)c3cc2c1C`, the inhibition was 80.1% (active). In the case of `O=C(NN1C(=O)C2C3C=CC(O3)C2C1=O)c1ccccc1` (stereo unspecified) it was -10.8%; in that of `COc1cccc2cc(-c3cc(=O)oc4cc(C)c(O)cc34)oc12`, 57.7% (active).

For `O=C(Cn1nnc(-c2ccc3c(c2)OCO3)n1)NCc1ccco1`, the inhibition was 30.9% (active). On to `COc1ccc(N2CCN(C(=O)CSc3nc4cc(OC)c(OC)cc4cc3C#N)CC2)cc1`, for which the inhibition is 25.3%. In the case of `O=C(Nc1cccnc1)c1cc2cc(Br)ccc2oc1=O` it was 68.8% (active); in that of `CNS(=O)(=O)c1cccc(C(=O)OCC(=O)N2c3ccccc3NC(=O)C2(C)C)c1`, 48.6% (active); in that of `Cc1c(CCC(=O)O)c(=O)oc2cc(OCc3ccc(Br)cc3)ccc12`, 38.7% (active). With `COc1ccc(Cl)cc1C=CC=NNC(=O)c1ccncc1`, the inhibition was 38.5% (active). For `O=C(COC(=O)/C=C/c1ccc(Br)o1)Nc1cccc(S(=O)(=O)N2CCOCC2)c1`, the inhibition is 16.4%. In the case of `COc1cc(SC)ccc1C(=O)NNC(=O)C1COc2ccccc2O1` (stereo unspecified) it was 5.11%. Consider `CC(C)c1ccc(NC(=S)NNc2ccc(Cl)c(C(=O)O)c2)cc1`, for which the inhibition is 4.8%. As to `CC(C)CCOc1ccc(C(=O)C[N+]2(C)CCOCC2)cc1`, the inhibition is 98.7% (active). In the case of `CC1CCN(c2ccc(S(=O)(=O)Nc3cc(C(=O)O)cc(C(=O)O)c3)cc2[N+](=O)[O-])CC1` it was 51.3% (active). `Cc1ccc(Cc2nnc(SCC(=O)Nc3ccc(C)cc3C)[nH]c2=O)cc1`: the inhibition was 39.7% (active). With `CC[n+]1c(C)n(-c2ccccc2)c2ccc(NC(C)=O)cc21`, the inhibition was 85.8% (active).

In the case of `Cc1ccc(NC(=O)c2cc(-c3ccc(C)o3)nc3ccccc23)nc1`, the inhibition is 67.9% (active).

Consider `O=C(CCS(=O)(=O)c1ccc(Br)cc1)NCCc1ccc(Cl)cc1`, for which the inhibition was 55.6% (active). As for `O=C(Nc1cccc(F)c1)c1cc(-c2ccco2)nc2ccccc12`, the inhibition is 50.4% (active). As for `COc1ccc(S(=O)(=O)c2c[nH]c(=S)[nH]c2=O)cc1Cl`, the inhibition is 40.6% (active). For the molecule `CSc1ccc(/C=N/NC(=O)c2cccc(Cl)c2)cc1`, the inhibition was 59.9% (active). For the molecule `C=Cc1ccc(C(=O)N2CCCC(CCC(=O)N3CCN(c4ccccn4)CC3)C2)cc1` (stereo unspecified), the inhibition is 67% (active). Consider `Cc1cc(/C=C2\SC(=O)N(C)C2=O)c(C)n1-c1cccc(C(=O)O)c1`, for which the inhibition is 38.7% (active). `Cc1ccc(/C=C/C(=O)Nc2ccc([N+](=O)[O-])c(NC(=O)/C=C/c3ccc(C)o3)c2)o1`: the inhibition is 66.7% (active). In the case of `CCc1ccc(NC(=O)CS(=O)CC(=O)NCCCc2ccccc2)cc1` (stereo unspecified) it was 93.8% (active).

With `CC(=O)Nc1ccc(N2C(=O)CCC2=O)cc1C`, the inhibition was -5.6%.

`COc1ccc(OCC(=O)NNC(=O)c2ccc(-c3ccccc3)cc2)cc1`: the inhibition was 67.5% (active). In the case of `Cc1nnc(SCC(=O)Nc2ccc(S(=O)(=O)Nc3ccc(Cl)nn3)cc2)s1` it was 58.2% (active); in that of `COCCCNc1nc2ccccc2nc1NS(=O)(=O)c1ccc(F)cc1`, -5.57%. For the molecule `COc1ccc(NC(=O)CN(C)C(=O)/C=C/c2cn(Cc3ccccc3)nc2-c2cccnc2)cc1`, the inhibition was 84.6% (active).

The record behind these values is PubChem BioAssay AID540281 (Sanford-Burnham Center for Chemical Genomics, 2011).
